Assay results as given in ChEMBL document CHEMBL1153083, “Antiprotozoal, anticancer and antimicrobial activities of dihydroartemisinin acetal dimers and monomers” (Bioorg Med Chem, 2009).
pIC50: −log10 of the molar value. Active and inactive are the calls of the source. The calls are words filed in the database; no cut-off is given here.

Columns and labels:
Staphylococcus aureus = experiment: Antibacterial activity against methicillin-resistant Staphylococcus aureus ATCC 43300 by modified CLSI/NCCLS method; assay type: functional, organism-based
[1] = system: Mycobacterium intracellulare; experiment: Antibacterial activity against Mycobacterium intracellular ATCC 23068 by Franzblau method; assay type: functional, organism-based
[2] = Toxicity against pig LLC-PK11 cells after 48 hrs by neutral red assay; assay type: cell-based, Sus scrofa; conditions: for CC50 at 48 h: LLC-PK11 cells, read-out: TC50; for TC50: llc-pk11, 48 h
Procedure, shortened: (§1)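 Cells seeded at 25,000 per well and incubated 24 h, then exposed to samples for 48 h. Viable cells were counted by neutral red, with DMSO as vehicle control. IC50 or TC50 values were derived from logarithmic plots of growth inhibition versus concentration.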

[3] = Selectivity index, ratio of TC50 for african green monkey (Cercopithecus aethiops) Vero cells to IC50 for Plasmodium falciparum W2; assay type: toxicity, cell-based
[4] = (§2) Toxicity against african green monkey Vero cells after 48 hrs by neutral red assay; assay type: cell-based; conditions: chlorocebus sabaeus, Vero cells; read-out: TC50; procedure, shortened: as §1
Pseudomonas aeruginosa = experiment: Antibacterial activity against Pseudomonas aeruginosa ATCC 27853 by modified CLSI/NCCLS method; assay type: functional, organism-based
Aspergillus fumigatus = experiment: Antifungal activity against Aspergillus fumigatus ATCC 90906 by modified CLSI/NCCLS method; assay type: functional, organism-based; conditions: for pIC50: Aspergillus fumigatus, ATCC 90906, read-out: IC50
Plasmodium falciparum [5] = experiment: Antiplasmodial activity against Plasmodium falciparum D6 infected in RBCs by parasitic LDH release assay; assay type: functional, organism-based
Procedure, shortened: (§3)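 Infected erythrocytes at 2% parasitemia and 2% hematocrit, in RPMI 1640 with 10% human serum and amikacin 60 μg/mL, were exposed to serial dilutions under N2/O2/CO2 (90:5:5) at 37°C for 72 h. LDH was read with Malstat reagent (30 min), then NBT/PES in the dark (60 min), stopped with 5% acetic acid, at 650 nm. IC50 came from percent growth dose-response curves.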

BT-549 = experiment: Cytotoxicity against human BT549 cells after 48 hrs by neutral red assay; assay type: functional, cell-based; conditions: for pIC50: Homo sapiens, BT-549, 48 h, read-out: IC50; for IC50: bt-549; procedure, shortened: as §1
Escherichia coli = experiment: Antibacterial activity against Escherichia coli ATCC 35218 by modified CLSI/NCCLS method; assay type: functional, organism-based
KB = experiment: Cytotoxicity against human KB cells after 48 hrs by neutral red assay; assay type: functional, cell-based; conditions: for pIC50: Homo sapiens, KB, 48 h, read-out: IC50; for IC50: kb; procedure, shortened: as §1
SK-OV-3 = experiment: Cytotoxicity against human SKOV3 cells after 48 hrs by neutral red assay; assay type: functional, cell-based; conditions: for IC50: sk-ov-3; procedure, shortened: as §1
Leishmania donovani = experiment: Antileishmanial activity against Leishmania donovani promastigotes after 48 hrs by alamar blue assay; assay type: functional, organism-based; conditions: for pIC50: read-out: IC50
Candida albicans = experiment: Antifungal activity against Candida albicans ATCC 90028 by modified CLSI/NCCLS method; assay type: functional, organism-based; conditions: for pIC50: Candida albicans, ATCC 90028, read-out: IC50
Plasmodium falciparum [6] = experiment: Antiplasmodial activity against Plasmodium falciparum W2 infected in RBCs by parasitic LDH release assay; assay type: functional, organism-based; procedure, shortened: as §3
SK-MEL = experiment: Cytotoxicity against human SK-MEL cells after 48 hrs by neutral red assay; assay type: functional, cell-based; conditions: for pIC50: Homo sapiens, SK-MEL, 48 h, read-out: IC50; for IC50: sk-mel; procedure, shortened: as §1
Cryptococcus neoformans = experiment: Antifungal activity against Cryptococcus neoformans ATCC 90113 by modified CLSI/NCCLS method; assay type: functional, organism-based
[7] = Selectivity index, ratio of TC50 for african green monkey (Cercopithecus aethiops) Vero cells to IC50 for Plasmodium falciparum D6; assay type: toxicity, cell-based
Vero = experiment: as §2; assay type: cell-based; conditions: chlorocebus sabaeus, vero, 48 h; procedure, shortened: as §1
[8] = Toxicity against african green monkey Vero cells; assay type: cell-based; conditions: chlorocebus sabaeus; procedure, shortened: as §1
Nakaseomyces glabratus = experiment: Antifungal activity against Candida glabrata ATCC 90030 by modified CLSI/NCCLS method; assay type: functional, organism-based
Pichia kudriavzevii = experiment: Antifungal activity against Candida krusei ATCC 6258 by modified CLSI/NCCLS method; assay type: functional, organism-based; conditions: Pichia kudriavzevii, ATCC 6258; read-out: IC50

| Structure (SMILES) | IC50 (Staphylococcus aureus) | IC50 [1] | CC50 at 48 h [2] | selectivity ratio [3] | CC50 at 48 h [4] | IC50 (Pseudomonas aeruginosa) | pIC50 (Plasmodium falciparum [5]) | pIC50 (BT-549) | IC50 (Escherichia coli) | pIC50 (KB) | IC50 (SK-OV-3) | IC90 (Leishmania donovani; Leishmania donovani, 48 h) | pIC50 (Leishmania donovani; Leishmania donovani, 48 h) | pIC50 (Candida albicans) | pIC50 (Plasmodium falciparum [6]) | pIC50 (SK-MEL) | pIC50 (Cryptococcus neoformans) | selectivity ratio [7] | TC50 [2] | IC50 (Aspergillus fumigatus) | also measured |
| --- | --- | --- | --- | --- | --- | --- | --- | --- | --- | --- | --- | --- | --- | --- | --- | --- | --- | --- | --- | --- | --- |
| C=C[C@@H](CO[C@H]1O[C@@H]2O[C@@]3(C)CC[C@H]4[C@H](C)CC[C@@H]([C@H]1C)[C@@]24OO3)O[C@H]1O[C@@H]2O[C@@]3(C)CC[C@H]4[C@H](C)CC[C@@H]([C@H]1C)[C@@]24OO3 | Not Active | Not Active | > 16100 nM | 30 | 430 nM | Not Active | 7.62 | 5.59 | Not Active | 6.57 | Not Active | 62800 nM | 4.68 | 5.84 | 7.59 | 4.89 | 5.19 | 32 |  |  | pIC50 (Aspergillus fumigatus): 4.79 |
| C[C@H]1[C@@H](OC/C=C\CO)O[C@@H]2O[C@@]3(C)CC[C@H]4[C@H](C)CC[C@@H]1[C@@]24OO3 | Not Active | Not Active |  | > 1760 |  | Not Active | 8.21 |  | Not Active |  | Not Active |  | 4.37 |  | 8.12 |  | 6.25 | > 2160 | Not Active | Not Active | TC50 (Vero): Not Active; IC50 (BT-549): Not Active; IC50 (KB): Not Active; IC90 (Leishmania donovani): inactive; IC50 (Candida albicans): Not Active; CC50 [8]: > 13400 nM; IC50 (SK-MEL): Not Active |
| C[C@H]1[C@@H](O[C@@H](CO[C@H]2O[C@@H]3O[C@@]4(C)CC[C@H]5[C@H](C)CC[C@@H]([C@H]2C)[C@@]35OO4)[C@H](O)CO)O[C@@H]2O[C@@]3(C)CC[C@H]4[C@H](C)CC[C@@H]1[C@@]24OO3 |  |  |  | 59 |  | Not Active | 7.93 |  |  |  | Not Active | 29700 nM | 5.19 | 6.04 | 7.85 |  | 6.28 | 71 | Not Active |  | pIC50 (Staphylococcus aureus; Staphylococcus aureus, ATCC 43300, read-out: IC50): 4.64; pIC50 ([1]; Mycobacterium intracellulare, ATCC 23068, read-out: IC50): 4.82; TC50 (Vero): Not Active; pIC50 (Aspergillus fumigatus): 5.12; IC50 (BT-549): Not Active; pIC50 (Escherichia coli; Escherichia coli, ATCC 35218, read-out: IC50): 5.12; IC50 (KB): Not Active; IC50 (SK-MEL): Not Active |
| COc1cccc2c1C(=O)c1c(O)c3c(c(O)c1C2=O)C[C@@](O)(C(=O)CO)C[C@@H]3O[C@H]1C[C@H](N)[C@H](O)[C@H](C)O1 [DOXORUBICIN] |  |  | 1290 nM |  |  |  |  | 5.71 |  | 5.69 |  |  |  |  |  | 5.76 |  |  |  |  | TC50 (Vero): Non-toxic; pIC50 (SK-OV-3; Homo sapiens, SK-OV-3, 48 h, read-out: IC50): 5.69 |
| C[C@H]1[C@@H](OC/C=C\CO[C@H]2O[C@@H]3O[C@@]4(C)CC[C@H]5[C@H](C)CC[C@@H]([C@H]2C)[C@@]35OO4)O[C@@H]2O[C@@]3(C)CC[C@H]4[C@H](C)CC[C@@H]1[C@@]24OO3 | Not Active | Not Active |  | 116 | 180 nM | Not Active | 8.20 | 5.82 | Not Active | 6.49 | Not Active |  |  |  | 8.21 |  | 4.62 | 113 | Non-toxic | Not Active | IC50 (Leishmania donovani): Not Active; IC90 (Leishmania donovani): inactive; IC50 (Candida albicans): Not Active; IC50 (SK-MEL): Not Active |
| C[C@H]1[C@@H](OCC(O)CO[C@H]2O[C@@H]3O[C@@]4(C)CC[C@H]5[C@H](C)CC[C@@H]([C@H]2C)[C@@]35OO4)O[C@@H]2O[C@@]3(C)CC[C@H]4[C@H](C)CC[C@@H]1[C@@]24OO3 (stereo partly specified) | Not Active | Not Active | 150 nM | 100 | 5600 nM |  | 7.95 | 6.32 |  | 6.59 | Not Active | 47900 nM | 4.89 | 6.10 | 8.42 | 5.10 | 6.49 | 34 |  | Not Active | IC50 (Nakaseomyces glabratus): Not Active; pIC50 (Pichia kudriavzevii): 6.40 |
| C[C@H]1[C@@H](OCC(CO[C@H]2O[C@@H]3O[C@@]4(C)CC[C@H]5[C@H](C)CC[C@@H]([C@H]2C)[C@@]35OO4)OS(C)(=O)=O)O[C@@H]2O[C@@]3(C)CC[C@H]4[C@H](C)CC[C@@H]1[C@@]24OO3 (stereo partly specified) | Not Active | Not Active |  | 542 | 2130 nM | Not Active | 7.93 |  | Not Active | 6.55 | Not Active | 55500 nM | 4.64 | 5.37 | 7.93 |  | 5.85 | 542 | Non-toxic | Not Active | IC50 (BT-549): Not Active; CC50 [8]: 6400 nM; IC50 (SK-MEL): Not Active |
| C[C@H]1[C@@H](OCC(=O)CO[C@H]2O[C@@H]3O[C@@]4(C)CC[C@H]5[C@H](C)CC[C@@H]([C@H]2C)[C@@]35OO4)O[C@@H]2O[C@@]3(C)CC[C@H]4[C@H](C)CC[C@@H]1[C@@]24OO3 | Not Active | Not Active | 100 nM | 44 | > 8030 nM |  | 8.28 | 6.62 |  | 6.62 | Not Active | 38500 nM | 5.13 | 5.62 | 8.24 | 6.25 | 6.06 | 49 |  |  | IC50 (Nakaseomyces glabratus): Not Active; pIC50 (Aspergillus fumigatus): 4.49; pIC50 (Pichia kudriavzevii): 6.06 |
